Assay results: ChEMBL document CHEMBL1121484, “Thrombin inhibitors. 2. Amide derivatives of N alpha-substituted L-arginine” (J Med Chem, 1980)

Each compound was assayed against Prothrombin (Bos taurus, UniProt P00735) (assay: Bovine thrombin concentration at which clotting time was prolonged 2x over the control.). Conditions: read-out: I50.
Format: functional
Outline: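 Clotting assay at 25 °C. The read-out was the time from thrombin addition to clot formation.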

IC50	Compound
0.4 µM	CCC1CCN(C(=O)C(CCCNC(=N)N)NS(=O)(=O)c2cccc3c(OC(C)C)cccc23)CC1 (stereo unspecified)
10 µM	CCC1CCN(C(=O)C(CCCN=C(N)N)NS(=O)(=O)c2ccc3cc4c(cc3c2)OCCO4)CC1 (stereo unspecified)
0.7 µM	CCC1CCN(C(=O)C(CCCNC(=N)N)NS(=O)(=O)c2ccc3c(c2)CCCC3)CC1 (stereo unspecified)
0.1 µM	COc1ccc2ccc(S(=O)(=O)NC(CCCN=C(N)N)C(=O)N3CCC(C)CC3)cc2c1 (stereo unspecified)
4 µM	CC1CCN(C(=O)C(CCCN=C(N)N)NS(=O)(=O)c2cccc3ccccc23)CC1 (stereo unspecified)
5 µM	CCC1CCN(C(=O)C(CCCNC(=N)N)NS(=O)(=O)c2ccc3c(c2)OCCCO3)CC1 (stereo unspecified)
500 µM	CN(C)c1cccc2c(S(=O)(=O)NC(CCCNC(=N)N)C(=O)NC3CCCCC3)cccc12 (stereo unspecified)
500 µM	CN(C)c1cccc2c(S(=O)(=O)NC(CCCNC(=N)N)C(=O)NC3CC3)cccc12 (stereo unspecified)
10 µM	N=C(N)NCCCC(NS(=O)(=O)c1cccc2ccccc12)C(=O)N1CCCCCC1 (stereo unspecified)
2 µM	CCC1CCN(C(=O)C(CCCN=C(N)N)NS(=O)(=O)c2ccc(OC)c3ccccc23)CC1 (stereo unspecified)
4 µM	COc1cccc2cccc(S(=O)(=O)NC(CCCN=C(N)N)C(=O)N3CCC(C)CC3)c12 (stereo unspecified)
6.5 µM	N=C(N)NCCCC(NS(=O)(=O)c1cccc2c1CCCC2)C(=O)N1CCOCC1 (stereo unspecified)
10 µM	C=CCNC(=O)C(CCCN=C(N)N)NS(=O)(=O)c1cccc2c(N(C)C)cccc12 (stereo unspecified)
1 µM	CC1CCN(C(=O)C(CCCNC(=N)N)NS(=O)(=O)c2cccc3c2CCCC3)CC1 (stereo unspecified)
40 µM	CCCCN(CCCC)C(=O)C(CCCNC(=N)N)NS(=O)(=O)c1cccc2c(N(C)C)cccc12 (stereo unspecified)
50 µM	CCCCN(C)C(=O)C(CCCNC(=N)N)NS(=O)(=O)c1ccc2ccccc2c1 (stereo unspecified)
2 µM	CN(C)c1cccc2c(S(=O)(=O)NC(CCCNC(=N)N)C(=O)N3CCC(C(C)(C)C)CC3)cccc12 (stereo unspecified)
1 µM	CCC1CCN(C(=O)C(CCCN=C(N)N)NS(=O)(=O)c2cccc3c([N+](=O)[O-])cccc23)CC1 (stereo unspecified)
1 µM	CCCC1CCN(C(=O)C(CCCN=C(N)N)NS(=O)(=O)c2cccc3c(N(C)C)cccc23)CC1 (stereo unspecified)
60 µM	COCCCNC(=O)C(CCCNC(=N)N)NS(=O)(=O)c1cccc2c(N(C)C)cccc12 (stereo unspecified)
0.3 µM	COc1cccc2c(S(=O)(=O)NC(CCCN=C(N)N)C(=O)N3CCC(C)CC3)cccc12 (stereo unspecified)
40 µM	COCCNC(=O)C(CCCN=C(N)N)NS(=O)(=O)c1cccc2c1CCCC2 (stereo unspecified)
40 µM	CN(C)c1cccc2c(S(=O)(=O)NC(CCCNC(=N)N)C(=O)NCC3CCCCC3)cccc12 (stereo unspecified)

IC50	Compound
20 µM	CCC1CCN(C(=O)C(CCCN=C(N)N)NS(=O)(=O)c2ccc3ccc(=O)oc3c2)CC1 (stereo unspecified)
2 µM	CCC1CCN(C(=O)C(CCCN=C(N)N)NS(=O)(=O)c2cccc3c(Cl)cccc23)CC1 (stereo unspecified)
1 µM	CCC1CCN(C(=O)C(CCCN=C(N)N)NS(=O)(=O)c2cccc3ccc(C)cc23)CC1 (stereo unspecified)
0.7 µM	CCc1ccc2cc(S(=O)(=O)NC(CCCNC(=N)N)C(=O)N3CCC(CC)CC3)ccc2c1 (stereo unspecified)
7 µM	CN(Cc1ccccc1)C(=O)C(CCCN=C(N)N)NS(=O)(=O)c1cccc2c(N(C)C)cccc12 (stereo unspecified)
2 µM	CN1CCN(C(=O)C(CCCN=C(N)N)NS(=O)(=O)c2cccc3c(N(C)C)cccc23)CC1 (stereo unspecified)
0.2 µM	CCC1CCN(C(=O)C(CCCNC(=N)N)NS(=O)(=O)c2cccc3c2oc2ccccc23)CC1 (stereo unspecified)
100 µM	CN(C)c1cccc2c(S(=O)(=O)NC(CCCN=C(N)N)C(=O)N3CCC(c4ccccc4)CC3)cccc12 (stereo unspecified)
0.075 µM	COc1ccc2cc(S(=O)(=O)NC(CCCN=C(N)N)C(=O)N3CCC(C)CC3)cc(OC)c2c1 (stereo unspecified)
0.1 µM	CCC1CCN(C(=O)C(CCCNC(=N)N)NS(=O)(=O)c2ccc3ccc(OC)cc3c2)CC1 (stereo unspecified)
10 µM	CN(C)c1cccc2c(S(=O)(=O)NC(CCCN=C(N)N)C(=O)N3CC4CCCC(C4)C3)cccc12 (stereo unspecified)
0.15 µM	CCC1CCN(C(=O)C(CCCN=C(N)N)NS(=O)(=O)c2ccc3cc(OC)c(OC)cc3c2)CC1 (stereo unspecified)
0.9 µM	CN(C)c1cccc2c(S(=O)(=O)NC(CCCNC(=N)N)C(=O)N3CCCCCC3)cccc12 (stereo unspecified)
0.8 µM	CCC1CCN(C(=O)C(CCCN=C(N)N)NS(=O)(=O)c2ccc3cc(OC(C)C)ccc3c2)CC1 (stereo unspecified)
1 µM	CCc1cc2cc(S(=O)(=O)NC(CCCN=C(N)N)C(=O)N3CCC(CC)CC3)ccc2oc1=O (stereo unspecified)
6 µM	CCC1CCN(C(=O)C(CCCNC(=N)N)NS(=O)(=O)c2cccc3c(C#N)cccc23)CC1 (stereo unspecified)
20 µM	N=C(N)NCCCC(NS(=O)(=O)c1ccc2ccccc2c1)C(=O)N1CCCCCC1 (stereo unspecified)
100 µM	CCCCCCCNC(=O)C(CCCNC(=N)N)NS(=O)(=O)c1cccc2c(N(C)C)cccc12 (stereo unspecified)
1.5 µM	CCC1CCN(C(=O)C(CCCN=C(N)N)NS(=O)(=O)c2ccc3c(c2)C(=O)c2ccccc2C3=O)CC1 (stereo unspecified)
25 µM	CCC1CCN(C(=O)C(CCCN=C(N)N)NS(=O)(=O)c2ccc3c(c2)OCCO3)CC1 (stereo unspecified)
0.3 µM	CCC1CCN(C(=O)C(CCCNC(=N)N)NS(=O)(=O)c2ccc3c(c2)Cc2ccccc2O3)CC1 (stereo unspecified)
15 µM	CCCNC(=O)C(CCCN=C(N)N)NS(=O)(=O)c1cccc2c(N(C)C)cccc12 (stereo unspecified)
0.6 µM	CN(C)c1cccc2c(S(=O)(=O)NC(CCCNC(=N)N)C(=O)N3CCOCC3)cccc12 (stereo unspecified)

IC50	Compound
50 µM	CCCCN(CC)C(=O)C(CCCN=C(N)N)NS(=O)(=O)c1cccc2c(N(C)C)cccc12 (stereo unspecified)
4 µM	COCCNC(=O)C(CCCNC(=N)N)NS(=O)(=O)c1cccc2c(N(C)C)cccc12 (stereo unspecified)
0.6 µM	CC1CCN(C(=O)C(CCCN=C(N)N)NS(=O)(=O)c2ccc3c(c2)CCCC3)CC1 (stereo unspecified)
1 µM	CN(C)c1cccc2c(S(=O)(=O)NC(CCCNC(=N)N)C(=O)N3CCc4ccccc43)cccc12 (stereo unspecified)
8 µM	CC1CCN(C(=O)C(CCCN=C(N)N)NS(=O)(=O)c2ccc3c(c2)OCCCO3)CC1 (stereo unspecified)
100 µM	CCNC(=O)C(CCCN=C(N)N)NS(=O)(=O)c1cccc2c(N(C)C)cccc12 (stereo unspecified)
4 µM	COC1CCN(C(=O)C(CCCN=C(N)N)NS(=O)(=O)c2cccc3c(N(C)C)cccc23)CC1 (stereo unspecified)
6.5 µM	CC1CCCN(C(=O)C(CCCNC(=N)N)NS(=O)(=O)c2cccc3c(N(C)C)cccc23)C1 (stereo unspecified)
2 µM	CN(C)c1cccc2c(S(=O)(=O)NC(CCCNC(=N)N)C(=O)N3CCCCCCCC3)cccc12 (stereo unspecified)
0.67 µM	CN(C)c1cccc2c(S(=O)(=O)NC(CCCNC(=N)N)C(=O)N3Cc4ccccc4C3)cccc12 (stereo unspecified)
6 µM	CCC1CCN(C(=O)C(CCCN=C(N)N)NS(=O)(=O)c2ccc3ccc(O)cc3c2)CC1 (stereo unspecified)
0.2 µM	CCC1CCN(C(=O)C(CCCNC(=N)N)NS(=O)(=O)c2ccc3cc(OC)ccc3c2)CC1 (stereo unspecified)
0.15 µM	CCC1CCN(C(=O)C(CCCNC(=N)N)NS(=O)(=O)c2ccc3c(c2)Oc2ccccc2O3)CC1 (stereo unspecified)
0.5 µM	CCC1CCN(C(=O)C(CCCN=C(N)N)NS(=O)(=O)c2ccc3cc(C)ccc3c2)CC1 (stereo unspecified)
50 µM	CCCCNC(=O)C(CCCNC(=N)N)NS(=O)(=O)c1cccc2ccccc12 (stereo unspecified)
1 µM	CC(C)C1CCN(C(=O)C(CCCN=C(N)N)NS(=O)(=O)c2cccc3c(N(C)C)cccc23)CC1 (stereo unspecified)
130 µM	CCCCCNC(=O)C(CCCN=C(N)N)NS(=O)(=O)c1cccc2c(N(C)C)cccc12 (stereo unspecified)
7 µM	N=C(N)NCCCC(NS(=O)(=O)c1ccc2c(c1)CCCC2)C(=O)N1CCCC1 (stereo unspecified)
0.3 µM	CCC1CCN(C(=O)C(CCCN=C(N)N)NS(=O)(=O)c2ccc3cc(N(C)C)ccc3c2)CC1 (stereo unspecified)
8 µM	CN(C)c1cccc2c(S(=O)(=O)NC(CCCN=C(N)N)C(=O)N3CCC(C)(C)CC3)cccc12 (stereo unspecified)
1 µM	CCC1CCN(C(=O)C(CCCN=C(N)N)NS(=O)(=O)c2cc(OC)c3ccccc3c2)CC1 (stereo unspecified)
1 µM	CCC1CCN(C(=O)C(CCCNC(=N)N)NS(=O)(=O)c2cccc3ccccc23)CC1 (stereo unspecified)
0.3 µM	CCC1CCN(C(=O)C(CCCNC(=N)N)NS(=O)(=O)c2ccc3c(c2)oc2ccccc23)CC1 (stereo unspecified)

IC50	Compound
5.5 µM	CCOc1cc2ccc(S(=O)(=O)NC(CCCN=C(N)N)C(=O)N3CCC(CC)CC3)cc2cc1OCC (stereo unspecified)
55 µM	CCN(CC)C(=O)C(CCCN=C(N)N)NS(=O)(=O)c1cccc2c(N(C)C)cccc12 (stereo unspecified)
2 µM	CCCCN(C)C(=O)C(CCCNC(=N)N)NS(=O)(=O)c1cccc2c(N(C)C)cccc12 (stereo unspecified)
1 µM	CCC1CCN(C(=O)C(CCCN=C(N)N)NS(=O)(=O)c2ccc3ccccc3c2)CC1 (stereo unspecified)
15 µM	CCC1CCN(C(=O)C(CCCNC(=N)N)NS(=O)(=O)c2ccc3c(c2)CCCO3)CC1 (stereo unspecified)
0.4 µM	CCC1CCN(C(=O)C(CCCN=C(N)N)NS(=O)(=O)c2ccc3ccc(C)cc3c2)CC1 (stereo unspecified)
50 µM	CCCCN(C)C(=O)C(CCCN=C(N)N)NS(=O)(=O)c1cccc2ccccc12 (stereo unspecified)
20 µM	CCCCCCNC(=O)C(CCCN=C(N)N)NS(=O)(=O)c1cccc2c(N(C)C)cccc12 (stereo unspecified)
1.3 µM	CC1CCCCN1C(=O)C(CCCN=C(N)N)NS(=O)(=O)c1cccc2c(N(C)C)cccc12 (stereo unspecified)
3.3 µM	CN(C)c1cccc2c(S(=O)(=O)NC(CCCNC(=N)N)C(=O)N3CCCC3)cccc12 (stereo unspecified)
3.5 µM	CC(=O)N1CCN(C(=O)C(CCCN=C(N)N)NS(=O)(=O)c2cccc3c(N(C)C)cccc23)CC1 (stereo unspecified)
0.15 µM	COc1cc2ccc(S(=O)(=O)NC(CCCN=C(N)N)C(=O)N3CCC(C)CC3)cc2cc1OC (stereo unspecified)
0.1 µM	CCOc1cccc2c(S(=O)(=O)NC(CCCNC(=N)N)C(=O)N3CCC(CC)CC3)cccc12 (stereo unspecified)
4.5 µM	CC1CCN(C(=O)C(CCCN=C(N)N)NS(=O)(=O)c2ccc3ccccc3c2)CC1 (stereo unspecified)
500 µM	COc1ccc(CNC(=O)C(CCCN=C(N)N)NS(=O)(=O)c2cccc3c(N(C)C)cccc23)cc1 (stereo unspecified)
0.1 µM	CCC1CCN(C(=O)C(CCCNC(=N)N)NS(=O)(=O)c2cc(OC)c3cc(OC)ccc3c2)CC1 (stereo unspecified)
0.5 µM	CCCOc1cccc2c(S(=O)(=O)NC(CCCNC(=N)N)C(=O)N3CCC(CC)CC3)cccc12 (stereo unspecified)
20 µM	N=C(N)NCCCC(NS(=O)(=O)c1ccc2ccccc2c1)C(=O)N1CCOCC1 (stereo unspecified)
100 µM	N=C(N)NCCCC(NS(=O)(=O)c1cccc2ccccc12)C(=O)N1CCC(c2ccccc2)CC1 (stereo unspecified)
6 µM	CCC1CCN(C(=O)C(CCCN=C(N)N)NS(=O)(=O)c2cccc3c(O)cccc23)CC1 (stereo unspecified)
100 µM	CC(C)CNC(=O)C(CCCNC(=N)N)NS(=O)(=O)c1cccc2c(N(C)C)cccc12 (stereo unspecified)
0.4 µM	CCC1CCN(C(=O)C(CCCN=C(N)N)NS(=O)(=O)c2ccc3ccccc3c2OC)CC1 (stereo unspecified)
